ZTA DNA inh – counter-screen for EBNA-1 inhibitors: inhibitors of Epstein-Barr virus ZTA | hit rate 0.15% among 320,000 | P03206 | ZTA-DNA binding, fluorescence polarization | inhibition, % at 11 µM | AID 2234; in the data active means inhibition above about 33%
Target sequence (P03206 whole entry, looked up): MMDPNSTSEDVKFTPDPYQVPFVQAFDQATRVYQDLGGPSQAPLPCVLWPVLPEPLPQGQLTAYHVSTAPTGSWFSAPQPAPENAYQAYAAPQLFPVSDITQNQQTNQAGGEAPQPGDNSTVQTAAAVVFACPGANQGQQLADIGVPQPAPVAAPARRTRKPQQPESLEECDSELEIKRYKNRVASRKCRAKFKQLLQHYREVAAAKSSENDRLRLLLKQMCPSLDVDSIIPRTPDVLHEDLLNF
HCV NS3 hel inh – HCV NS3 helicase inhibition | inhibition, % at 10.9 µM | hit rate 0.56% among 290,000 | NS3 helicase DNA unwinding, Cy5 molecular beacon fluorescence;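 active means inhibition above the mean of all tested compounds plus 3 SD, set per campaign, cut at about 35% in these data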;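 further: 0% = DMSO wells and 100% = thioflavine S control wells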
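System: HCV NS3 helicase fragment; control set: DMSO and thioflavine S; technique: Cy5 fluorescence at 0 and 60 min, beacon hairpin quenching; reagent: beacon DNA duplex substrate plus ATP; replicates: singlicate; schedule: 1 h reaction at 25 °C, ATP-initiated; medium: MOPS buffer pH 6.5 with MgCl2, DTT, Tween20, BSA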
M18AAP inhibitor – blocks P. falciparum M18 aspartyl aminopeptidase; recombinant PfM18AAP, H-Glu-NHMec fluorogenic cleavage; inhibition, % at 7.35 µM; hit rate 1.2% among 290,000; AID 1822;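 active means inhibition above the campaign mean inhibition over all tested compounds plus 3 SD, cut at about 28% in these data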;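 further: 0% = plate median of test compound wells and 100% = 2 mM ZnCl2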
ALR H2O2 inh – blocks human ALR sulfhydryl oxidase activity | P55789 | AID 485317 | purified ALR, DTT oxidation, H2O2 HRP-luminol luminescence | hit rate 3.8% among 290,000 | inhibition, % (test concentration not listed);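 active means mean replicate inhibition above about 79%, with every replicate also reaching it, limit read from the data; inconclusive means only one of the two criteria met; inactive means mean below limit and not every replicate reaching it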
Target sequence (P55789 whole entry, looked up): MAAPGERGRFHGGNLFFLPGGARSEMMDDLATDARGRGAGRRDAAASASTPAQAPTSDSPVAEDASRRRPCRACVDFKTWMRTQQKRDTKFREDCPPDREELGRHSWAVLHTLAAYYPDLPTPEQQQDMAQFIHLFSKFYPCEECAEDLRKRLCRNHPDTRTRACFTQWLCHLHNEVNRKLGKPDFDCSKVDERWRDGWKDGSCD
EBNA-1 inhibitor – blocks EBNA-1 binding to DNA; EBNA-1 DNA binding, fluorescence polarization; inhibition, % at 14.8 µM; hit rate 0.34% among 300,000; in the data active means inhibition above about 28%
HCV core dimer – HCV core protein dimerization inhibition | TR-FRET GST/Flag-core106 dimerization, 1536-well | inhibition, % at 5 µM | hit rate 0.33% among 300,000;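 active means inhibition above the mean of all tested compounds plus 3 SD, set per screening campaign, cut at about 45% in these data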
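Assay system: tagged HCV core106 pair (GST and Flag); medium: KF-containing HEPES buffer, pH 7.45, DTT, CHAPS, BSA; also added: Eu donor and XL665 acceptor anti-tag antibodies; dosing: 5 µM single dose; timing: compound-protein-antibody incubation 4 h at 22.5 °C; signal: TR-FRET 671 and 617 nm emission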
* marks the source's active call; other numbers are inactive results; ? = inconclusive; · = no result shown. Rows were chosen to be rich in hits. Some 5.2% of all compounds tested hit in one or more screens of this group.

SMILES	ZTA DNA inh	HCV NS3 hel inh	M18AAP inhibitor	ALR H2O2 inh	EBNA-1 inhibitor	HCV core dimer
Cn1c(=O)c2[nH]c(N=NNc3ccccc3F)nc2n(C)c1=O	3	5	2	98*	2	-12
CC[C@@H](C)[C@H](NC(=O)Cc1c(C)c2c(cc(C)c3c(C)coc32)oc1=O)C(=O)O	·	12	-4	3	·	·
Cc1cccc(OC(C)C(=O)N2CCN(Cc3ccc4c(c3)OCO4)CC2)c1 (stereo not given)	-12	-8	4	0	1	-3
CCOC(=O)C1=C(N)OC2=C(C(=O)CCC2)C1c1ccccc1OCC (stereo not given)	-2	-4	13	78*	-2	-2
COCCNC(=O)CSc1cc(-c2ccccc2)c2ccc(OC)cc2n1	4	-12	2	97*	4	18
S=c1[nH]nc(CSCc2ccccc2Cl)n1-c1ccccc1	-10	6	15	94*	-10	0
COc1ccccc1-c1cc(C(F)(F)F)nc(S(C)(=O)=O)n1	20	2	1	91*	3	-3
O=C(OCN1C(=O)C(=O)c2ccccc21)c1ccc(Cl)cc1	1	2	-8	-1	-8	2
C/C(=N\NC(=O)c1c(C)nc2ccccn12)c1ccccc1F	-5	-1	2	·	-7	-2
Cc1ccc(-c2ccc(CCC(=O)O)n2-c2ccc(O)cc2)cc1	13	16	3	87*	0	-2
CC(OC(=O)Cn1nnc2ccccc21)C(=O)NC1CCCC1 (stereo not given)	-2	6	3	-2	0	4
Nc1cccc2c(=O)c3ccccc3[nH]c12	4	25	29*	52	-6	-26
O=C1NN(c2ccc(Cl)c(Cl)c2)C(=O)/C1=C/c1ccc(-c2ccccc2C(=O)O)o1	·	32	1	99*	·	·
Cc1ccc(C(=O)NCc2ccco2)c(C)c1	·	-2	-1	4	·	·
COc1cc2nc(-c3ccc(Br)o3)oc(=O)c2cc1OC	6	-2	-8	5	-6	3
O=C(Nc1ccccc1)C(=O)Nc1ccc2c(c1)N(C(=O)C1CC1)CCC2	7	·	·	·	-9	7
CC1CC(C)CN(C(=O)CNS(=O)(=O)c2ccc(Br)s2)C1 (stereo not given)	-1	1	-3	·	-8	5
Cc1ccc2nc(SCC(=O)Nc3ccc(F)cc3F)nc(=O)n2c1	2	·	·	-3	5	-3
CC(C)COn1c(=S)[nH]c2ccccc2c1=O	-15	6	-6	97*	-24	0
O=C(NNC(=S)Nc1ccc(F)cc1)c1cccc([N+](=O)[O-])c1	-2	-18	9	·	6	-4
Oc1ccc(C2=CSC3=NCCN23)cc1O	-4	0	55*	100*	-14	-4
O=C(CSc1ncc(-c2ccccc2)[nH]1)Nc1ccccc1	-5	-4	5	99*	5	-2
Cc1ccc(Nc2nc(N)c3ccccc3n2)cc1C	·	-28	0	54	·	·
CC(C)(C)c1[nH]c2ccccc2c1/C=N/O	9	4	-10	99*	7	-6
O=C(Oc1ccccc1-c1csnn1)c1cccs1	2	-2	2	99*	8	2
SMILES	ZTA DNA inh	HCV NS3 hel inh	M18AAP inhibitor	ALR H2O2 inh	EBNA-1 inhibitor	HCV core dimer
CCC(=O)NNC(=S)NC(=O)c1ccc(C)cc1	12	10	16	99*	8	1
O=C(NCCO)C(=O)Nc1cc2c3c(c1)CCC(=O)N3CCC2	-14	21	-6	-8	-5	-9
c1ccc2c(c1)CSc1ccccc1N2	-11	·	·	98*	-6	-7
N#CNC(=Nc1ccccc1F)SCc1ccc(C(=O)O)cc1	-13	7	-1	99*	-3	0
CC(=O)Nc1ncc(N=Nc2cccc(C(F)(F)F)c2)s1	-3	1	4	2	0	6
COc1ccccc1C(=O)NCCC(=O)NNC(=O)Cn1ccc(C(F)(F)F)n1	-1	·	·	0	0	-1
Clc1cc(NCc2cccs2)ccc1N1CCOCC1	-23	-11	15	97*	0	1
C/C=C/COC(=O)c1[nH]c2c(c1C)C(=O)CC(c1ccco1)C2 (stereo not given)	2	30	-1	-6	4	53*
c1ccc(C[n+]2csc3ccccc32)cc1	4	0	30*	24	7	-1
CC(C)(/C=N/NC(=O)CSCc1ccccc1Cl)CCC#N	23	-4	-4	98*	5	3
CCCc1nc(SCC(=O)c2ccc(OC)cc2)c2ccccc2n1	-5	-24	9	90*	-4	6
NS(=O)(=O)c1ccc(CCn2c(=S)[nH]c3ccc(F)cc3c2=O)cc1	-13	10	5	9	-5	5
O=C(NCc1ccccc1)/C(=C/c1ccco1)NC(=O)c1ccco1	-1	1	6	93*	1	-4
C[C@@H]1C[C@H](Nc2ccccc2)c2ccccc2N1C(=O)c1cccnc1	4	3	0	27	4	-5
Clc1cccc(CSc2nnc(-c3cccnc3)n2Cc2ccco2)c1	0	6	-26	3	4	4
COc1ccc(C(=O)N/N=C(\C)CC(=O)Nc2cccc(C(F)(F)F)c2)cc1	-3	2	-14	-4	-4	0
O=C(O)CCC(=O)Nc1ccccc1C(=O)NCc1ccccc1	10	-2	-10	0	-6	-2
COc1ccc(Cc2nc3ccc(C(=O)NCCCSC)cc3o2)cc1OC	10	-3	-2	·	-3	1
CCN(CC)c1ccc(N=Nc2ncn[nH]2)cc1	4	-8	30*	0	-15	-13
COC(=O)c1c(NC(=O)C2CC(=O)NN2Cc2ccccc2)sc(C)c1C (stereo not given)	20	-9	-8	-7	5	1
CC(Sc1nc2ccccc2s1)C(=O)N1CCOCC1 (stereo not given)	8	2	0	99*	8	-3
O=C(O)c1cccc(N2C(=O)CSC2=S)c1	-10	15	13	79*	-3	6
CCc1ccc2c(CN3CCC(C(=O)OC)CC3)cc(=O)oc2c1	-7	4	-2	·	-5	12
O=C(NCCCN1CCCC1=O)C1CCN(S(=O)(=O)c2c(Cl)cccc2Cl)CC1	-8	·	·	-6	-5	1
O=C(CSCc1ccco1)c1cccs1	-1	9	10	99*	5	6

High-throughput results from PubChem.
